Test results taken from ChEMBL document CHEMBL1139971, “RXR-LXR heterodimer modulators for the potential treatment of dyslipidemia” (Bioorg Med Chem Lett, 2007).
One block for each compound: values may come before it. Active and inactive are the calls of the source. The rule behind the calls is not given here.

Experiments:
[1] = Activity at RXR-LXR heterodimer in human THP1 cells assessed as induction of ABCA1 mRNA; assay type: cell-based; details: THP-1
[2] = target: T1, Retinoic acid receptor RXR-alpha (Homo sapiens, UniProt P19793); assay: (§1) Activity at RXRalpha by GAL4DNA cotransfection assay
T1 sequence (P19793 whole entry): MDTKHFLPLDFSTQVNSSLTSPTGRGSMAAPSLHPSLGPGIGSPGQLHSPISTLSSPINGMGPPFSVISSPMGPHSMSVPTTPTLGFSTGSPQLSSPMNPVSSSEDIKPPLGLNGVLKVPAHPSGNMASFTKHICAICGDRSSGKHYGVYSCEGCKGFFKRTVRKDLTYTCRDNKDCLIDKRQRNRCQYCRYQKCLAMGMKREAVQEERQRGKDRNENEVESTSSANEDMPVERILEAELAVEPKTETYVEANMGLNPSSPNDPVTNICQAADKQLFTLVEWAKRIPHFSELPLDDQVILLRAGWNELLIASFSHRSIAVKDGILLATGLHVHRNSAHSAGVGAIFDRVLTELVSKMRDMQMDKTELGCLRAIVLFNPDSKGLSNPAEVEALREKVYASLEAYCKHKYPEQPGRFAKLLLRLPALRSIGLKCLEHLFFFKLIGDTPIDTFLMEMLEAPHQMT
How it was run: (§2)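 RXRα co-transfection assay using the yeast GAL4 DNA-binding domain fused to the RXRα ligand-binding domain, with a yeast promoter driving luciferase. EC50 is reported, and efficacy is given as % maximal activation versus the reference RXR agonist.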

[3] = Activity at RXR-PPARgamma heterodimer in primary human preadipocytes assessed as induction of adipocytes fatty acid binding protein by bDNA assay; assay type: cell-based
Homo sapiens [4] = organism: Homo sapiens; assay: Activity at RXR-PPARgamma in primary human preadipocytes assessed as induction of adipocytes fatty acid binding protein by bDNA assay relative to rosiglitazone; assay type: cell-based
Rattus norvegicus [5] = assay: Effect on serum cholesterol level in high cholesterol diet fed Sprague-Dawley rat at 1 mg/kg, po after 8 days relative to control; assay type: functional
How it was run: (§3)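 Male Sprague–Dawley rats were fed a high-cholesterol atherogenic diet ad libitum. After 6 days on the diet, oral dosing began at 0.3, 1, 3 or 10 mg/kg in 15% hydroxypropyl β-cyclodextrin, pH 10, for 8 days total. Serum total cholesterol, HDL-C, LDL-C and triglycerides and plasma Cmax were measured. Groups are compared with vehicle as mean ± SEM by one-way ANOVA with Dunnett's test.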

Rattus norvegicus [6] = assay: Effect on serum HDL-C level in high cholesterol diet fed Sprague-Dawley rat at 1 mg/kg, po after 8 days relative to control; assay type: functional; how it was run: as §3
Rattus norvegicus [7] = assay: Effect on serum LDL-C level in high cholesterol diet fed Sprague-Dawley rat at 1 mg/kg, po after 8 days relative to control; assay type: functional; how it was run: as §3
Rattus norvegicus [8] = assay: Effect on serum triglyceride level in high cholesterol diet fed Sprague-Dawley rat at 1 mg/kg, po after 8 days relative to control; assay type: functional; how it was run: as §3
[9] = target: T2, Retinoic acid receptor RXR-alpha (Homo sapiens) (UniProt P19793); assay: Activity at RXRalpha by GAL4DNA cotransfection assay relative to 5-((3-(1-ethyl-4,4,6-trimethyl-2-oxo-1,2,3,4-tetrahydroquinolin-7-yl)-4-(trifluoromethoxy)phenyl)methylene)thiazolidine-2,4-dione; how it was run: as §2
T2 sequence (whole entry): T1 sequence (P19793 whole entry)

THP-1 = assay: Activation of RXR-LXR heterodimer in human THP1 cells assessed as induction of ABCA1 mRNA relative to 5-((3-(1-ethyl-4,4,6-trimethyl-2-oxo-1,2,3,4-tetrahydroquinolin-7-yl)-4-(trifluoromethoxy)phenyl)methylene)thiazolidine-2,4-dione; assay type: cell-based; design: concentration or dose not given beside the values
Homo sapiens [10] = organism: Homo sapiens; assay: Activity at RXR-PPARgamma in primary human preadipocytes assessed as induction of adipocytes fatty acid binding protein by bDNA assay relative to 5-((3-(1-ethyl-4,4,6-trimethyl-2-oxo-1,2,3,4-tetrahydroquinolin-7-yl)-4-(trifluoromethoxy)phenyl)methylene)thiazolidine-2,4-dione; assay type: cell-based
[11] = target: T2, Retinoic acid receptor RXR-alpha (Homo sapiens); assay: as §1; how it was run: as §2
[12] = Oral bioavailability in Sprague-Dawley rat at 3 mg/kg; assay type: ADME, organism-based; details: in vivo
How it was run: (§4)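 Sprague–Dawley rats dosed at 3 mg/kg in 10% hydroxypropyl β-cyclodextrin (pH 10). Oral bioavailability, Cmax, AUC and terminal half-life were taken from the plasma profile.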

[13] = Cmax in Sprague-Dawley rat at 3 mg/kg; assay type: ADME, organism-based; design: dose 3 mg/kg; details: in vivo; how it was run: as §4
[14] = AUC in Sprague-Dawley rat at 3 mg/kg; assay type: ADME, organism-based; design: dose 3 mg/kg; details: plasma; how it was run: as §4
[15] = Half life in Sprague-Dawley rat at 3 mg/kg; assay type: ADME, organism-based; design: dose 3 mg/kg; details: in vivo; how it was run: as §4
[16] = Cmax in high cholesterol diet fed Sprague-Dawley rat at 0.3 mg/kg, po; assay type: ADME, organism-based; design: dose 0.3 mg/kg, route oral; details: in vivo; how it was run: as §3
[17] = Cmax in high cholesterol diet fed Sprague-Dawley rat at 10 mg/kg, po; assay type: ADME, organism-based; design: dose 10 mg/kg, route oral; details: in vivo; how it was run: as §3
Rattus norvegicus [18] = assay: Effect on serum cholesterol level in high cholesterol diet fed Sprague-Dawley rat at 0.3 mg/kg, po after 8 days relative to control; assay type: functional; how it was run: as §3
Rattus norvegicus [19] = assay: Effect on serum cholesterol level in high cholesterol diet fed Sprague-Dawley rat at 3 mg/kg, po after 8 days relative to control; assay type: functional; how it was run: as §3
Rattus norvegicus [20] = assay: Effect on serum cholesterol level in high cholesterol diet fed Sprague-Dawley rat at 10 mg/kg, po after 8 days relative to control; assay type: functional; how it was run: as §3
Rattus norvegicus [21] = assay: Effect on serum HDL-C level in high cholesterol diet fed Sprague-Dawley rat at 0.3 mg/kg, po after 8 days relative to control; assay type: functional; how it was run: as §3
Rattus norvegicus [22] = assay: Effect on serum HDL-C level in high cholesterol diet fed Sprague-Dawley rat at 3 mg/kg, po after 8 days relative to control; assay type: functional; how it was run: as §3
Rattus norvegicus [23] = assay: Effect on serum HDL-C level in high cholesterol diet fed Sprague-Dawley rat at 10 mg/kg, po after 8 days relative to control; assay type: functional; how it was run: as §3
Rattus norvegicus [24] = assay: Effect on serum LDL-C level in high cholesterol diet fed Sprague-Dawley rat at 0.3 mg/kg, po after 8 days relative to control; assay type: functional; how it was run: as §3
Rattus norvegicus [25] = assay: Effect on serum LDL-C level in high cholesterol diet fed Sprague-Dawley rat at 3 mg/kg, po after 8 days relative to control; assay type: functional; how it was run: as §3
Rattus norvegicus [26] = assay: Effect on serum LDL-C level in high cholesterol diet fed Sprague-Dawley rat at 10 mg/kg, po after 8 days relative to control; assay type: functional; how it was run: as §3
Rattus norvegicus [27] = assay: Effect on serum triglyceride level in high cholesterol diet fed Sprague-Dawley rat at 0.3 mg/kg, po after 8 days relative to control; assay type: functional; how it was run: as §3
Rattus norvegicus [28] = assay: Effect on serum triglyceride level in high cholesterol diet fed Sprague-Dawley rat at 3 mg/kg, po after 8 days relative to control; assay type: functional; how it was run: as §3
Rattus norvegicus [29] = assay: Effect on serum triglyceride level in high cholesterol diet fed Sprague-Dawley rat at 10 mg/kg, po after 8 days relative to control; assay type: functional; how it was run: as §3
Mus musculus = organism: Mus musculus; assay: Decrease in blood glucose level in db/db mouse after 11 days; assay type: functional, organism-based
How it was run: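 db/db mice, a diabetes model, were treated for 11 days and blood glucose was monitored.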

SMILES: CCN1C(=O)CC(C)(C)c2cc(C)c(-c3cc(/C=C4\SC(=O)NC4=O)ccc3OC(F)(F)F)cc21
EC50 [1]: 180 nM
EC50 [2]: 0.9 nM
EC50 [3]: 139 nM
Activity (Homo sapiens [4]): 25%
Activity (Rattus norvegicus [5]): 371 mg/dL
Activity (Rattus norvegicus [6]): 41 mg/dL
Activity (Rattus norvegicus [7]): 126 mg/dL
Activity (Rattus norvegicus [8]): 216 mg/dL

SMILES: CCn1c(=O)c2c(c3cc(-c4cc(/C=C/C(=O)O)ccc4OC(F)(F)F)ccc31)CCC2
EC50 [1]: > 3000 nM
EC50 [2]: 96.6 nM
Activity [9]: 125%

SMILES: CCN1C(=O)C(C)(C)Oc2cc(C)c(-c3cc(/C(C)=C/C(=O)O)ccc3OC(F)(F)F)cc21
EC50 [1]: 163 nM
Activity (THP-1): 76%
Activity [9]: 86%
EC50 [3]: > 3000 nM
Activity (Homo sapiens [10]): 240%

SMILES: Cc1cc2c(cc1-c1cc(/C=C/C(=O)O)ccc1OC(F)(F)F)NC(=O)CC2(C)C
EC50 [1]: > 3000 nM
Activity [11]: inactive

SMILES: CCN1C(=O)CC(C)(C)c2cc(C)c(-c3ccc(/C=C/C(=O)O)s3)cc21
EC50 [1]: > 3000 nM
EC50 [2]: 1200 nM

SMILES: CCN1C(=O)C(C)Oc2cc(C)c(-c3cc(/C=C/C(=O)O)ccc3OC(F)(F)F)cc21 (stereo not drawn)
EC50 [1]: > 3000 nM

SMILES: Cc1cc2c(cc1-c1cc(/C=C/C(=O)O)ccc1OCC(F)(F)F)N(C(C)C)C(=O)CC2(C)C
EC50 [1]: 44 nM
Activity (THP-1): 32%
EC50 [2]: 18.3 nM
Activity [9]: 64%
EC50 [3]: > 3000 nM
Activity (Homo sapiens [10]): 149%

SMILES: CCN1C(=O)CN(C(C)C)c2cc(C)c(-c3cc(/C=C/C(=O)O)ccc3OC(F)(F)F)cc21
EC50 [1]: > 3000 nM

SMILES: CCn1c(=O)c2c(c3ccc(-c4cc(/C=C/C(=O)O)ccc4OC(F)(F)F)cc31)CCC2
EC50 [1]: > 3000 nM
EC50 [2]: 1600 nM

SMILES: CCN1C(=O)CC(C)(C)c2cc(C)c(-c3ccc(/C=C/C(=O)O)o3)cc21
EC50 [1]: > 3000 nM
EC50 [2]: > 10000 nM

Continued, in another order:

EC50 [1]: > 3000 nM
EC50 [2]: 1.8 nM
Activity [9]: 94%
EC50 [3]: 126 nM
SMILES: Cc1cc2c(cc1-c1cc(/C=C/C(=O)O)ccc1OC(F)(F)F)N(CC(F)(F)F)C(=O)CC2(C)C

EC50 [1]: 200 nM
EC50 [2]: 24.3 nM
SMILES: Cc1cc2c(cc1-c1cc(/C=C/C(=O)O)ccc1OC(F)(F)F)N(C)C(=O)CC2(C)C
Activity (THP-1): 56%

EC50 [1]: > 3000 nM
EC50 [2]: 2.1 nM
Activity [9]: 83%
EC50 [3]: 131 nM
SMILES: CCCN1C(=O)CC(C)(C)c2cc(C)c(-c3cc(/C=C/C(=O)O)ccc3OC(F)(F)F)cc21

EC50 [1]: 296 nM
EC50 [2]: 67.3 nM
Activity [9]: 76%
EC50 [3]: > 3000 nM
bioavailability [12]: 51%
Cmax [13]: 844 ng/mL
AUC [14]: 5520 ng·h/mL
half-life [15]: 4.6 h
Cmax [16]: 61 ng/mL
Cmax [17]: 2120 ng/mL
SMILES: CCN1C(=O)CC(C)(C)c2cc(C)c(-c3cc(/C=C/C(=O)O)ccc3OCC(F)(F)F)cc21
Activity (THP-1): 60%
Activity (Rattus norvegicus [18]): 382 mg/dL
Activity (Rattus norvegicus [5]): 440 mg/dL
Activity (Rattus norvegicus [19]): 302 mg/dL
Activity (Rattus norvegicus [20]): 349 mg/dL
Activity (Rattus norvegicus [21]): 16 mg/dL
Activity (Rattus norvegicus [6]): 38 mg/dL
Activity (Rattus norvegicus [22]): 34 mg/dL
Activity (Rattus norvegicus [23]): 41 mg/dL
Activity (Rattus norvegicus [24]): 134 mg/dL
Activity (Rattus norvegicus [7]): 151 mg/dL
Activity (Rattus norvegicus [25]): 102 mg/dL
Activity (Rattus norvegicus [26]): 126 mg/dL
Activity (Rattus norvegicus [27]): 341 mg/dL
Activity (Rattus norvegicus [8]): 182 mg/dL
Activity (Rattus norvegicus [28]): 249 mg/dL
Activity (Rattus norvegicus [29]): 175 mg/dL
Activity (Mus musculus): inactive

EC50 [1]: 39.7 nM
EC50 [2]: 173 nM
Activity [9]: 78%
SMILES: CCN1C(=O)C(C)(C)Oc2cc(C)c(-c3cc(/C=C/C(=O)O)ccc3OC(F)(F)F)cc21
Activity (THP-1): 79%

EC50 [1]: > 3000 nM
SMILES: CCN1C(=O)OC(C)(C)c2cc(C)c(-c3cc(/C=C/C(=O)O)ccc3OC(F)(F)F)cc21

EC50 [1]: > 3000 nM
SMILES: CCN1C(=O)CC(C)(C)c2cc(C)c(-c3ccc(/C=C/C(=O)O)cc3OC(F)(F)F)cc21

EC50 [1]: 975 nM
SMILES: CCN1C(=O)CC(C)(C)c2cc(C)c(-c3cc(/C=C/C(=O)O)ccc3OC)cc21

EC50 [1]: 10 nM
SMILES: Cc1cc2c(cc1-c1cc(/C=C/C(=O)O)ccc1OC(F)(F)F)N(C(C)C)C(=O)CC2(C)C
Activity (THP-1): 70%

EC50 [1]: 3.6 nM
EC50 [2]: 1.8 nM
SMILES: CCN1C(=O)CC(C)(C)c2cc(C)c(-c3cc(/C=C/C(=O)O)ccc3OC(F)(F)F)cc21
Activity (THP-1): 81%
